Results on 4 compounds are retold here after publication PMC8268672 (Bioorganic Chemistry, 2021).

Values after ≈ are worked out from the molar mass of the structure shown. Bounds are passed on as bounds.

What all share (type): cell-based
The test system of test [1] is Staphylococcus aureus (ATCC 29213). The test can be described thus: MIC, broth microdilution. The settings on record: ATCC29213, read-out: Minimum inhibitory concentration (MIC), SA. In outline:
(§1)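 Antibacterial MICs by CLSI broth microdilution in Mueller-Hinton broth. Test compounds and standard drugs are serially diluted two-fold from 512 to 0.25. The bacterial broth culture is grown 2-6 h to a 0.5 McFarland turbidity, then adjusted with sterile solution to the final inoculum.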
In general terms: Broth dilution looks for growth in wells or tubes with falling amounts of substance.

For test [2], the system named is Klebsiella aerogenes (NCIM-2098). The test can be described thus: Agar disk diffusion, inhibition zone. To be noted: 100 µg/8 mm disc, triplicate, mean ± SD. For orientation: A growth-free zone around the sample is the usual read-out of agar diffusion tests.
The test system of test [3] is Aspergillus niger (NCIM 2191). Description: Agar disk diffusion, inhibition zone. The settings on record: 100 µg/8 mm disc, triplicate, mean ± SD. In outline: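 For the fungal strain, discs soaked in test compound solution (DMSO stock diluted with distilled water) sat on seeded Mueller-Hinton agar. Clotrimazole was the reference. Incubation ran 48 h at 35 °C, in triplicate. Zone of growth inhibition recorded in mm as the mean diameter around each disc.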

For test [4], the system named is Candida albicans (NCIM 2087). The test can be described thus: MIC, broth microdilution. The settings on record: NCIM2087, read-out: Minimum inhibitory concentration (MIC), CA. A digest of the protocol: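 CLSI broth microdilution in Sabouraud liquid medium, with test compound two-fold serially diluted from 512 to 0.25. Fungal broth culture grown 24 h at 35 °C to 0.5 McFarland turbidity, then adjusted with sterile solution to a final […] inoculum. MIC expressed in µg/mL.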

For test [5], the system named is Escherichia coli (ATCC 8739). The test can be described thus: MIC, broth microdilution. To be noted: ATCC8739, read-out: Minimum inhibitory concentration (MIC), EC. In outline: (§2)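 Broth microdilution per CLSI in Mueller-Hinton broth, using two-fold serial dilutions of test compound and reference drugs from 512 to 0.25. Bacterial broth cultures were grown 2-6 h to 0.5 McFarland turbidity, then diluted with sterile solution to the final inoculum. MIC is reported in µg/mL.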

The test system of test [6] is Aspergillus fumigatus (NCIM 2081). The test can be described thus: MIC, broth microdilution. The settings on record: NCIM2081, read-out: Minimum inhibitory concentration (MIC), AF. A digest of the protocol:
(§3)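 Antifungal MICs by CLSI broth microdilution in Sabouraud liquid medium. Test compounds and standard drugs are serially diluted two-fold from 512 to 0.25. The fungal broth culture is grown 24 h at 35 °C to a 0.5 McFarland turbidity, then adjusted with sterile solution to the final inoculum.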

Test [7] has as its system Pseudomonas aeruginosa (MCCB 0035). Description: Agar disk diffusion, inhibition zone. To be noted: 100 µg/8 mm disc, triplicate, mean ± SD.
Test [8] deals with Cryptococcus neoformans (ATCC 9011). Description: MIC, broth microdilution. The settings on record: ATCC9011, read-out: Minimum inhibitory concentration (MIC), CN. A digest of the protocol: as §3
Test [9] concerns Pseudomonas aeruginosa (MCCB 0035). Description: MIC, broth microdilution. The settings on record: read-out: Minimum inhibitory concentration (MIC), PA. In outline:
as §2

In test [10] the test system is Candida albicans (NCIM 2087). Description: Agar disk diffusion, inhibition zone. The settings on record: 100 µg/8 mm disc, triplicate, mean ± SD.
The test system of test [11] is Lactobacillus casei (NCIM-2651). The test can be described thus: Agar disk diffusion, inhibition zone. To be noted: 100 µg/8 mm disc, triplicate, mean ± SD.
The subject of test [12] is Aspergillus niger (NCIM 2191). The test can be described thus: MIC, broth microdilution. The settings on record: NCIM2191, read-out: Minimum inhibitory concentration (MIC), AN. In outline:
as §3

Test [13] relates to Bacillus cereus (NCIM-2458). The test can be described thus: Agar disk diffusion, inhibition zone. The settings on record: 100 µg/8 mm disc, triplicate, mean ± SD.
For test [14], the system named is Staphylococcus aureus (ATCC 29213). The test can be described thus: Agar disk diffusion, inhibition zone. To be noted: 100 µg/8 mm disc, triplicate, mean ± SD. A digest of the protocol: (§4)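 Agar disk diffusion on Mueller-Hinton agar plates seeded with a standard bacterial suspension. Test compound stock in DMSO, diluted with distilled water; 8 mm sterile filter-paper discs soaked in the solution. Ampicillin was the reference. Plates incubated at 35 °C for 24 h, in triplicate. Read-out is the average inhibition-zone diameter (mm) around each disc.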

Test [15] concerns Streptococcus pneumonia (ATCC 49619). The test can be described thus: Agar disk diffusion, inhibition zone. To be noted: 100 µg/8 mm disc, triplicate, mean ± SD.
In test [16] the test system is Salmonella typhimurium (NCIM-2501). The test can be described thus: Agar disk diffusion, inhibition zone. The settings on record: 100 µg/8 mm disc, triplicate, mean ± SD.
For test [17], the system named is Aspergillus fumigatus (NCIM 2081). The test can be described thus: Agar disk diffusion, inhibition zone. The settings on record: 100 µg/8 mm disc, triplicate, mean ± SD.
The subject of test [18] is Bacillus cereus (NCIM-2458). Description: MIC, broth microdilution. To be noted: NCIM2458, read-out: Minimum inhibitory concentration (MIC), BC. A digest of the protocol: as §2
For test [19], the system named is Escherichia coli (ATCC 8739). Description: Agar disk diffusion, inhibition zone. The settings on record: 100 µg/8 mm disc, triplicate, mean ± SD. A digest of the protocol: as §4
Test [20] concerns Klebsiella aerogenes (NCIM-2098). Description: MIC, broth microdilution. The settings on record: NCIM2098, read-out: Minimum inhibitory concentration (MIC), KA. In outline: as §1
For test [21], the system named is Cryptococcus neoformans (ATCC 9011). Description: Agar disk diffusion, inhibition zone. The settings on record: 100 µg/8 mm disc, triplicate, mean ± SD.

`Cc1ccc(C2SCC(=O)N2S(=O)(=O)c2ccc(C)cc2)cc1` (stereo not drawn) [5t, 2-(4-Methylphenyl)-3-[(4-methylphenyl)sulfonyl]-1,3-thiazolidin-4-one]: the MIC is 64 µg/mL (≈ 184 µM) in [1]; 128 µg/mL (≈ 368 µM) in test [4]; 64 µg/mL (≈ 184 µM) in test [5]; 64 µg/mL (≈ 184 µM) in [6]; over 256 µg/mL in test [8]; 128 µg/mL (≈ 368 µM) in test [9]. Moreover, the figures for the MIC in test [12], in test [18] and in test [20] were 128 µg/mL (≈ 368 µM), over 256 µg/mL and over 256 µg/mL, respectively. Besides, the “Diameter of growth inhibition zone, KA” value in [2] was 07 ± 0.6 mm. In addition, the “Diameter of growth inhibition zone, AN” value in test [3] is recorded as 9.5 ± 0.9 mm. Further, in test [7], the “Diameter of growth inhibition zone, PA” value is 11 ± 0.65 mm. For the same compound, the “Diameter of growth inhibition zone, CA” value in test [10] was 9.8 ± 0.23 mm. Further, the “Diameter of growth inhibition zone, LC” value in test [11] is reported as 08 ± 0.5 mm. Also, the “Diameter of growth inhibition zone, BC” value in [13] was 07 ± 0.84 mm. In test [14], the “Diameter of growth inhibition zone, SA” value turned out to be 12 ± 1.9 mm. In test [15], the “Diameter of growth inhibition zone, SP” value was determined as 07 ± 0.7 mm. In addition, the “Diameter of growth inhibition zone, ST” value in test [16] is listed as 07 ± 0.7 mm. The “Diameter of growth inhibition zone, AF” value in [17] turned out to be 09 ± 1.5 mm. Besides, the “Diameter of growth inhibition zone, EC” value in [19] is recorded as 12 ± 1.2 mm. Also, the “Diameter of growth inhibition zone, CN” value in test [21] is 10 ± 0.9 mm.

`Cc1ccc(S(=O)(=O)N2C(=O)CSC2c2ccc(Br)cc2)cc1` (stereo not drawn) [5d, 2-(4-Bromophenyl)-3-[(4-methylphenyl)sulfonyl]-1,3-thiazolidin-4-one]: the MIC in [1] was 16 µg/mL (≈ 38.8 µM); in test [4] it was 16 µg/mL (≈ 38.8 µM); in test [5], 4 µg/mL (≈ 9.7 µM); in test [6], 16 µg/mL (≈ 38.8 µM); in test [8], 32 µg/mL (≈ 77.6 µM); in test [9], 4 µg/mL (≈ 9.7 µM). Moreover, the results for the MIC in [12], in test [18] and in [20] were 32 µg/mL (≈ 77.6 µM), 32 µg/mL (≈ 77.6 µM) and 8 µg/mL (≈ 19.4 µM), respectively. Further, the “Diameter of growth inhibition zone, KA” value in test [2] was found to be 18 ± 0.3 mm. Moreover, the “Diameter of growth inhibition zone, AN” value in test [3] was 11.8 ± 0.66 mm. The “Diameter of growth inhibition zone, PA” value in test [7] is reported as 20 ± 1.1 mm. Also, the “Diameter of growth inhibition zone, CA” value in [10] is 12.9 ± 0.5 mm. In test [11], the “Diameter of growth inhibition zone, LC” value turned out to be 18 ± 0.44 mm. Moreover, the “Diameter of growth inhibition zone, BC” value in test [13] came to 12 ± 0.4 mm. In addition, in test [14], the “Diameter of growth inhibition zone, SA” value is recorded as 21 ± 2.3 mm. Further, the “Diameter of growth inhibition zone, SP” value in test [15] stood at 10 ± 1.6 mm. Further, in [16], the “Diameter of growth inhibition zone, ST” value amounted to 14 ± 0.6 mm. The “Diameter of growth inhibition zone, AF” value in test [17] came out at 9.8 ± 0.5 mm. Besides, in test [19], the “Diameter of growth inhibition zone, EC” value worked out at 20 ± 0.9 mm. In [21], the “Diameter of growth inhibition zone, CN” value was determined as 17 ± 1.0 mm.

Regarding `CC1(C)S[C@@H]2[C@H](NC(=O)[C@H](N)c3ccccc3)C(=O)N2[C@H]1C(=O)O` [AA, Ampicillin, reference compound], the MIC in test [1] came to 2 µg/mL (≈ 5.72 µM); in test [5], 1 µg/mL (≈ 2.86 µM); in [9], 4 µg/mL (≈ 11.4 µM); in [18] it was 4 µg/mL (≈ 11.4 µM); in [20], 8 µg/mL (≈ 22.9 µM). In test [2], the “Diameter of growth inhibition zone, KA” value stood at 17 mm. In test [7], the “Diameter of growth inhibition zone, PA” value came to 17 mm. The “Diameter of growth inhibition zone, LC” value in [11] amounted to 20 mm. Also, the “Diameter of growth inhibition zone, BC” value in [13] is 19 mm. Also, the “Diameter of growth inhibition zone, SA” value in [14] was determined as 21 mm. The “Diameter of growth inhibition zone, SP” value in test [15] was 17 mm. Also, the “Diameter of growth inhibition zone, ST” value in test [16] is on record as 18 mm. In addition, in test [19], the “Diameter of growth inhibition zone, EC” value was 18 mm.

For `Clc1ccccc1C(c1ccccc1)(c1ccccc1)n1ccnc1` [CL, Clotrimazole, reference compound], in [3], the “Diameter of growth inhibition zone, AN” value is recorded as 23 mm. For the same compound, the MIC was 4 µg/mL (≈ 11.6 µM) in test [4], 1 µg/mL (≈ 2.9 µM) in [6], 2 µg/mL (≈ 5.8 µM) in test [8] and 16 µg/mL (≈ 46.4 µM) in test [12]. Further, the “Diameter of growth inhibition zone, CA” value in test [10] was determined as 24 mm. In [17], the “Diameter of growth inhibition zone, AF” value came out at 22 mm. The “Diameter of growth inhibition zone, CN” value in test [21] was 19 mm.
